Sampled rows, rich in hits. Any-hit rate of the full collection: about 12%.
L major viab – inhibitors of Leishmania major promastigote growth; Leishmania major promastigotes, resazurin fluorescence viability; inhibition, % at 10 µM; 200,000 compounds, 9% hits; AID 1063; in the data active = inhibition above about 50%;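 also: promastigotes grown with compound for 44 hours at 28 °C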
WT yeast gro inh – growth inhibition of WT yeast, mitochondrial fusion screen; mitochondrial fusion phenotypic screen, WT strain; 190,000 compounds, 2.1% hits; inhibition, % at 10 µM; in the data active = inhibition above about 58%; tested in S. cerevisiae
Diaphorase inh – diaphorase inhibition or chemical oxidation counter-screen; diaphorase resazurin-to-resorufin fluorescence, NADH, 16 min; bacterial (C. kluyveri) enzyme, not human; 190,000 compounds, 0.69% hits; inhibition, % at 20 µM; AID 1217;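 active = primary screen inhibition at 20 µM above a set limit, cut at about 50% in these data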;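 also: plate controls were DMSO with full reaction for no effect and wells lacking NADH for full effect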
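Benchmarks: positive control wells lacking NADH, neutral wells with DMSO only. System: bacterial diaphorase enzyme (C. kluyveri). Input: 0.14 U/mL diaphorase, enzyme working solution. Detection: resorufin fluorescence, excitation 544 nm, emission 590 nm. Times: 16-min room-temperature incubation before reading.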
ROMK mod – human ROMK K+ channel modulation, primary screen; P48048; 130,000 compounds, 2% hits; B-score at 10 µM; Tet-inducible ROMK, thallium flux fluorescence; actives lie on both sides;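 active = signal ratio slope over the read window, or its plate-corrected B-score, at least 3 SD from the plate mean, either direction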;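 also: B-score of the F/F0 ratio slope over 7 to 12 s after thallium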
Diaphorase act – activates diaphorase or chemically reduces, flagging diaphorase assay artifacts; Diaphorase/resazurin coupled assay, resorufin fluorescence, 16 min; active compounds read high; 1 = vehicle wells, 0 = NADH-free wells; activation factor at 20 µM; 190,000 compounds, 0.005% hits;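 active = diaphorase activity raised at least twofold by the compound at 20 µM; inactive = activation factor below 2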
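Assay system: Purified diaphorase enzyme from Clostridium kluyveri | Amount: Enzyme 0.07 U/mL final | Dosing: Compound 20 µM once, DMSO 1% | Timing: 16 min reaction at room temperature | Detection: Fluorescence, excitation 544 nm and emission 590 nm | Evaluation: Higher resorufin formation from activation or reduction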
KCC2 mod – KCC2 (human) Cl- transport modulation; AID 1456; 190,000 compounds, 2.2% hits; KCC2 cells, thallium flux FluoZin-2 fluorescence; Q9H2X9; B-score of Tl+ flux slope (higher = more flux/activation; lower = inhibition) at 10 µM;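 active = thallium flux slope and its plate-corrected score both differing from the plate sample mean at a set confidence after two filtering rounds, in either direction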;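 also: slope of fluorescence scaled to starting intensity during 10 to 20 s after thallium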
KCC2 sec1 – confirmation of human KCC2 transport modulators. shares compounds with KCC2 mod. HEK293-KCC2, thallium flux, FluoZin2 fluorescence; active compounds read high. normalised thallium flux (F/F0 slope) at 10 µM. 3,700 compounds, 15% hits. AID 1713;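 active = thallium flux slope above the same plate's solvent-only control mean plus 3 SD; inconclusive = the two replicate wells disagree; inactive = no significant difference from solvent-only control wells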
KCC2 bumet counter – bumetanide-insensitive thallium flux in KCC2 cells with ouabain, counter-screen; shares compounds with KCC2 mod; HEK293-KCC2 + bumetanide/ouabain, thallium flux FluoZin2; active compounds read high; normalized thallium flux at 10 µM; 3,700 compounds, 49% hits; AID 1714;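 active = thallium entry rate above the same plate's blocked-transporter control wells by more than 3 SD; inconclusive = the two repeat wells disagree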;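 also: raw slope of fluorescence over initial fluorescence between 10 and 20 s after thallium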
KCC2 secondary2 – confirmation of human KCC2 transport modulators; shares compounds with KCC2 mod; normalized thallium flux at 10 µM; AID 1715; 3,700 compounds, 23% hits; HEK293-KCC2, thallium flux FluoZin2 fluorescence; actives lie on both sides; F/F0 rise rate, 10–20 s post-thallium;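 active = thallium flux slope more than 3 SD above or below the plate's solvent-only control mean, mostly below; inconclusive = the two repeat wells disagreed; inactive = no significant shift from solvent-only controls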;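 also: raw slope with 0.1% DMSO as baseline and bumetanide as block control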
HEK counter1 – counter-screen for KCC2 modulators: effect in parental HEK293 cells | shares compounds with KCC2 mod | 3,700 compounds, 46% hits | AID 1716 | thallium flux rate (normalised fluorescence) at 10 µM | thallium flux FluoZin2, ouabain; baseline-ratio fluorescence slope, 10–20 s after thallium;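 active = thallium flux rate significantly above the same plate's solvent-only control wells, beyond their mean plus 3 SD; inconclusive = the two replicate wells gave conflicting results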
KCC2 retest ouab – confirmation of human KCC2 modulators with ouabain | HEK293-KCC2, thallium flux FluoZin2 fluorescence; bidirectional: low = inhibitor, high = activator | shares compounds with KCC2 mod | 3,700 compounds, 48% hits | raw Tl+ flux slope (below DMSO = inhibition, above = activation) at 10 µM;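 active = thallium flux slope beyond 3 SD from same-plate DMSO control mean in most replicates, usually higher, sometimes lower; inconclusive = repeat tests gave conflicting results; inactive = no significant difference from controls in most replicates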;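 also: slope of initial-normalized fluorescence between seconds 10 and 20 after thallium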
HEK293 Tl flux2 – parental HEK flux effect, counter-screen 2; thallium flux slope at 10 µM; AID 1718; HEK293 parental, thallium flux FluoZin-2 fluorescence slope; 3,700 compounds, 33% hits; shares compounds with KCC2 mod;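 active = thallium flux slope above the same plate's solvent-control mean plus 3 SD in both duplicate wells; inconclusive = duplicate wells that disagreed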;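 also: run without ouabain in cells lacking the KCC2 cotransporter; slope of fluorescence scaled to its starting value between 10 and 20 s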
* hit, by the source's call; ? = inconclusive; . = no result shown.

SMILES	L major viab	WT yeast gro inh	Diaphorase inh	ROMK mod	Diaphorase act	KCC2 mod	KCC2 sec1	KCC2 bumet counter	KCC2 secondary2	HEK counter1	KCC2 retest ouab	HEK293 Tl flux2
COc1cc(/C=C(\C#N)C(=O)NCCc2ccccc2)cc(OC)c1O	8	-10	16	-2.7	0.8	-6.2*	0.0056	4e-05*	0.02*	0.0044*	0.0091*	?
CN1c2ccccc2C(C)(C)C12C=Nc1c(ccc3ccccc13)O2 (centres undefined)	5	25	33	.	0.7	-0.19	.	.	.	.	.	.
O=C(OCC(=O)N1CCN(C(=O)c2ccco2)CC1)c1ccccc1	-2	-7	12	-0.79	0.9	0.24	.	.	.	.	.	.
CSc1ccccc1NC(=O)c1cnc2scc(C)n2c1=O	-4	14	15	.	0.8	-3.9*	0.0067	0.0046	0.027*	0.0062*	?	0.0094
CC1CCN(C(=O)c2ccc(SCc3ccccc3F)c([N+](=O)[O-])c2)CC1	69*	31	19	-0.11	0.8	-3.4*	0.0068	0.0052	0.025*	0.008	?	0.0097
O=C(Cn1c(-c2ccccc2)noc1=O)Nc1ccc(N2CCCCCC2)cc1	13	-18	24	0.56	0.8	.	0.0078	0.006	0.031	0.0076	0.016*	0.011
CC(/C=C/c1ccccc1F)=N\NC(=O)c1cccc(F)c1	90*	19	4	-0.41	1	.	0.0058	0.046*	0.042*	0.026*	0.041*	0.028*
COc1ccccc1-c1nc(C#N)c(N2CCC(Cc3ccccc3)CC2)o1	-2	2	-6	-0.27	1.1	.	0.0092	0.006	?	0.0083	0.019*	0.011
CCOC(=O)C1(Cc2ccccc2Cl)CCN(C(=O)CN2CCOC2=O)CC1	-5	4	16	.	0.8	.	.	.	.	.	.	.
CC(=O)NC(=S)Nc1cc(C(F)(F)F)ccc1N1CCOCC1	-3	-6	10	-1.9	0.9	0.28	.	.	.	.	.	.
O=C(Nc1ccc(Cl)cn1)C1CCCN1S(=O)(=O)c1ccc(Cl)cc1 (centres undefined)	53*	9	17	0.58	0.8	.	0.0082	0.007	0.033	?	0.024	0.0099
COc1ccc([N+](=O)[O-])cc1NC(=O)c1ccccc1SC	-3	-10	26	-0.58	0.7	-0.15	.	.	.	.	.	.
Cc1cc(NNC(=O)c2cccc(C(F)(F)F)c2)nc2c1c(C)nn2C	.	.	.	.	.	0	.	.	.	.	.	.
CCOc1cc(C)c(Cl)cc1S(=O)(=O)NCCOC	-4	3	8	1.4	0.9	1.2	.	.	.	.	.	.
Cc1ccc(-c2n[nH]c(=S)n2/N=C/c2cccn2C)cc1	4	5	34	.	0.7	5.2*	0.012	0.031*	0.034	0.0093*	0.026	0.011*
CCOC(=O)CSc1nc2ccccc2c(=O)n1CCCCCC(=O)NCc1ccco1	6	14	13	.	0.9	-4.1*	0.0084	?	0.033	0.007	0.022	0.011

Source: PubChem BioAssay
